Compound activity deposited in PubChem BioAssay by Johns Hopkins Ion Channel Center.
Rows were chosen to be rich in hits. Some 3.7% of all compounds tested hit in one or more screens of this group.
KCNK3 block: human KCNK3 channel inhibition, primary screen | 0.84% of 340,000 active | CHO-KCNK3 thallium flux, FluxOR fluorescence; hits give low values | AID 602410 | B-score at 10 µM;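 active = B-score under library mean minus 4 SD, starting fluorescence ratio at most library mean plus 5 SD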;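 note: more negative B-score means stronger inhibition of thallium flux through KCNK3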
KCNQ1 inh: inhibitors of human KCNQ1 potassium channel; P51787; CHO-K1 KCNQ1, FluxOR thallium flux fluorescence; hits give high values; B-score at 10 µM; 1.3% of 310,000 active;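 active = compounds whose thallium flux B-score, printed positive for inhibition, exceeds three library SD while starting fluorescence stays within three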;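 note: channel opened by potassium depolarization with thallium stimulus after 20 min compound exposure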
KCNK9 inh: blocks the human KCNK9 two-pore domain potassium channel | 1.2% of 310,000 active | B-score at 10 µM | Q9NPC2 | HEK293 KCNK9, FluxOR thallium flux fluorescence; hits give low values;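 active = ratio B-score over 3 SD below the library mean, with starting fluorescence within 5 SD of its mean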;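 note: negative B-score means less thallium flux so channel inhibition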
hERG protect: compounds protecting human hERG from proarrhythmic drug block | Q12809 | CHO-hERG, FluxOR thallium flux, dofetilide IC70 present | AID 1511 | activation (rescue from dofetilide block), less the hit threshold, % at 10 µM | 0.51% of 310,000 active;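 active = activation above the mean of controls blocked by dofetilide plus 5 SD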;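 note: thallium influx through hERG after potassium depolarization seen as dye fluorescence rise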
Target sequence (Q12809 whole entry, looked up): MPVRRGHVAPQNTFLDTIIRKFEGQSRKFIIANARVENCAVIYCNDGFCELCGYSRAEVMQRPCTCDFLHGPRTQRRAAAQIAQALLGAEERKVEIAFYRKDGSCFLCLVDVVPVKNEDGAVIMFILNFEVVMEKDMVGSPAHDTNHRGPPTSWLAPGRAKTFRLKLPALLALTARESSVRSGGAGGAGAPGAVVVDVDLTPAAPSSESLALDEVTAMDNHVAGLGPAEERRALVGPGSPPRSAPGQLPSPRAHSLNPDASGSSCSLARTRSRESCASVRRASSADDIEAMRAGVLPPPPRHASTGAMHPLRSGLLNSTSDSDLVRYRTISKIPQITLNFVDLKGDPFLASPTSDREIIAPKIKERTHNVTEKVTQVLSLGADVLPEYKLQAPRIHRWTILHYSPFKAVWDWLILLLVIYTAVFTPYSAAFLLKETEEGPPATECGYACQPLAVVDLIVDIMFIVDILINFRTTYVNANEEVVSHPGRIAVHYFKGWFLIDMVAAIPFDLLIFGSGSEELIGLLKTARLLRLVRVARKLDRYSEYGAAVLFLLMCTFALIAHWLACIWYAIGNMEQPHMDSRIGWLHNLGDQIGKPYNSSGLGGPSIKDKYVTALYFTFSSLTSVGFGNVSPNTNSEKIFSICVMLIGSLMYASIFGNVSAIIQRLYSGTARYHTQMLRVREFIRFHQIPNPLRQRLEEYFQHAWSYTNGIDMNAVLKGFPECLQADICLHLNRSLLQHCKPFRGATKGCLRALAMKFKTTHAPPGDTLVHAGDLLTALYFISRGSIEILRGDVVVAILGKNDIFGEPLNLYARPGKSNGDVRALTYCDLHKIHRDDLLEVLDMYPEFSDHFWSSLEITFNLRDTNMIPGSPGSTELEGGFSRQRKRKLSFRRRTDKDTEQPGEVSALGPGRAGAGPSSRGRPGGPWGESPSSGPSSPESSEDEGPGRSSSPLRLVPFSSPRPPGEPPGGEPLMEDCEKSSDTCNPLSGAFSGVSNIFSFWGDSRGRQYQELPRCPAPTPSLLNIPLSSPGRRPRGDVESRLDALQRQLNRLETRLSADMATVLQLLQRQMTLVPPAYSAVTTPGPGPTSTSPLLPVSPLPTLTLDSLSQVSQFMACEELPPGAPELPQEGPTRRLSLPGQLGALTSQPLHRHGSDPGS
KCNQ1 pot: potentiates or activates the human KCNQ1 potassium channel | P51787 | CHO-K1 KCNQ1, thallium flux FluxOR fluorescence; hits give high values | B-score at 10 µM | 0.35% of 310,000 active;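 active = fluorescence ratio B-score, a plate-corrected score, at least three library SD, with initial intensity B-score within 5 SD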
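Material: CHO-K1 cells stably expressing KCNQ1. Medium: assay buffer for compound exposure, DMSO matched across wells. Reagent: K+/Tl+ depolarizing stimulus. Compound dosing: single-concentration screen. Times: 37 °C overnight plating, 90-min dark dye load, 20-min compound pretreatment. Technique: FluxOR Tl+ flux fluorescence.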
Kir21 block: blocks the mouse Kir2.1 inward-rectifier potassium channel. P35561. HEK293-Kir2.1, FluxOR thallium flux fluorescence; hits give low values. B-score at 10 µM. 0.85% of 310,000 active;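 active = fluorescence ratio B-score at or below minus 3 SD of library scores, with starting-brightness B-score within 2 SD, cut at about -4.2 in these data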;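 note: channel flux triggered by added potassium and thallium sulfate stimulus; B-score of peak minus minimum fluorescence over baseline after thallium stimulus; more negative B-score means stronger Kir2.1 block with less thallium influx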
Numbers stand for hits; . = inactive; / = no result given.

SMILES | KCNK3 block | KCNQ1 inh | KCNK9 inh | hERG protect | KCNQ1 pot | Kir21 block
COc1cccc(NC(=O)CSc2c3c(nc4ccccc24)CCCC3)c1 | . | . | . | . | . | -5.8
CC(CCc1ccccc1)NC(=O)CN(C)Cc1ccccc1F (centres undefined) | . | . | . | . | . | .
O=C(Cc1ccc(NC(=O)C2CCCN(C(=O)C3CCCCC3)C2)cc1)Nc1ccc(C(=O)N2CCOCC2)cc1 (centres undefined) | . | / | / | / | / | /
CN(Cc1ccccc1N1CCCC1)C(=O)c1cc2cc(Cl)ccc2o1 | -9.49 | / | / | / | / | /
COc1cc(/C=C(\C#N)C(=O)c2c(C)[nH]c3ccccc23)cc(OC)c1OC | . | . | . | . | . | .
O=C(C1=C[C@@H](c2ccc(Br)cc2)C[C@@H](OCCCCO)O1)N1CCN(Cc2ccc3c(c2)OCO3)CC1 | . | . | . | . | . | .
COc1ccc(C(=O)NC(=S)NNC(=O)c2ccc(C)cc2)cc1 | . | . | . | . | 13 | .
O=C(Oc1ccc(C(=S)N2CCOCC2)cc1Br)c1ccccc1F | . | . | . | . | . | -6.3
C=CCn1c(C)nnc1SCC(=O)Nc1oc(C)c2c(C)n[nH]c(=O)c12 | . | . | . | . | . | .
CC(C)=CCC/C(C)=C/CCC(C)NCCN1CCNCC1 (centres undefined) | / | . | . | . | . | -7.37
CCC(=O)NCCc1nc2cc(NC(=O)c3ccccc3OC)ccc2n1C | . | . | . | . | . | .
O=C(Nc1ccc(Cc2ccncc2)cc1)c1cccc([N+](=O)[O-])c1 | . | . | . | 9.8 | . | .
CC(=O)NCCNc1ccc([N+](=O)[O-])cc1C#N | . | . | . | 5.8 | . | .
Clc1ccc(-c2csc(Nc3ccccc3)[n+]2Cc2ccco2)c(Cl)c1 | . | . | -7.3 | . | . | .
CC(=O)c1cccc(CN(C)CC2CCCN(CCc3ccccc3C)C2)c1 (centres undefined) | . | . | . | . | . | -6.5
COc1cc([N+](=O)[O-])cc(/C=C2/SC(=S)N(Cc3ccccc3)C2=O)c1O | . | 9 | . | . | . | .
CS(=O)(=O)N(CC(O)CON=C1c2ccccc2-c2ccccc21)c1ccc(F)cc1 (centres undefined) | . | . | . | . | . | .
Cn1nc(-c2ccc(Cl)cc2)c2cc(C(=O)N3CCCC3)sc21 | . | . | . | . | . | .
S=C(NCc1ccc(Cl)cc1)Nc1ccccc1 | . | . | . | . | . | .
CCOC(=O)Cn1cnc2scc(-c3ccccc3)c2c1=O | . | . | . | . | . | .
Nn1c(Cc2cccc3ccccc23)nnc1SCCOc1ccc(Br)cc1 | . | . | . | . | . | .
COc1ccc(/C=C/CN2CCCC(CCC(=O)NCc3ccc(F)c(F)c3)C2)cc1 (centres undefined) | . | . | . | . | . | -4.9
CCC(C)[C@H]1CNCCN1CCC12CC3CC(CC(C3)C1)C2 (some centres undefined) | . | / | / | / | / | /
O=C(COC(=O)C12CC3CC(CC(C3)C1)C2)NCCCc1ccccc1 | . | . | . | . | 23 | .
COc1cc(/C=C(\C#N)c2nc3ccccc3s2)cc([N+](=O)[O-])c1O | . | 6 | . | . | . | .
SMILES | KCNK3 block | KCNQ1 inh | KCNK9 inh | hERG protect | KCNQ1 pot | Kir21 block
O=C(NNc1c(F)c(F)cc(F)c1F)c1cc2ccccc2oc1=O | . | . | . | 9.9 | . | .
CCOc1ccc2[nH]c(=O)c(CN(Cc3ccco3)C(CC)c3nnnn3Cc3ccccc3)cc2c1 (centres undefined) | . | 8 | . | . | . | .
O=C(Nc1cc(C(F)(F)F)ccc1-n1cncn1)c1ccc(F)cc1Cl | . | / | / | / | / | /
COc1ccc(-c2cc3ccccc3oc2=O)cc1NC(=O)c1ccc(Br)o1 | . | . | . | . | . | .
O=C(O)CC1(CC(=O)Nc2cc(C(F)(F)F)cc(C(F)(F)F)c2)CCCCC1 | . | 7 | . | . | . | .
CCOC(=O)Nc1cc(C)ccc1OC | . | . | . | . | . | .
COc1ccc(CN2C(=O)c3ccccc3C(/C=N/OCc3ccc(Cl)cc3)C2=O)cc1 (centres undefined) | . | 7 | . | . | . | .
O=C(Oc1ccc(=O)n(-c2ccccc2)n1)c1ccccc1 | . | . | . | . | . | -7.4
CN(CCOCCOc1ccc2ccccc2c1)Cc1ccccc1 | . | . | . | . | . | -7
CCc1ccc2[nH]c(O)c(N=Nc3nc(-c4ccccc4)cs3)c2c1 | . | . | . | 7.2 | 10 | .
CC(/C=C(\NC(=O)c1ccccc1)C(=O)N=Nc1c(O)[nH]c2ccc(C)cc12)=C\c1ccccc1 | . | 6 | . | . | . | .
CC(C(Sc1ccccc1N)c1ccccc1)[N+](=O)[O-] (centres undefined) | . | . | . | . | . | -7.2
CCCn1c(=O)c(C(=O)NCCCc2ccccc2)c(O)c2ccccc21 | . | 7 | . | . | . | .
Cc1ccc(OCc2cc(C(=O)N3CCCCCCC3)no2)cc1C | . | . | . | . | . | .
O=S(=O)(NC1C2CC3CC(C2)CC1C3)c1ccc(F)cc1 (centres undefined) | . | / | / | / | / | /
CC(C)[C@@H](C(=O)N[C@@H](Cc1ccccc1)C(=O)O)N1C(=O)N2CCc3c([nH]c4ccccc34)[C@@]2(C)C1=O | . | . | . | . | . | .
Cc1nnc(SCC(=O)Nc2cc(C(F)(F)F)ccc2N2CCOCC2)o1 | . | . | . | . | . | .
N=C1S/C(=C\c2ccc(-c3cccc(Cl)c3)o2)C(=O)N1c1nccs1 | . | . | . | 26 | . | .
Cc1ccccc1NC(=O)CN1C(=O)S/C(=C\c2ccc(-c3cccc(C(=O)O)c3C)o2)C1=O | . | . | . | 11.1 | . | .
C/C(CC(=O)N(C(C)C)C(C)C)=N\NC(=O)c1ccccc1Br | . | . | . | . | . | .
O=S(=O)(NCCc1cccs1)c1ccc(Br)cc1 | . | . | . | . | . | -5.3
COc1ccc(/C=N/OCC(=O)OCC(=O)N(C)c2ccccc2)cc1 | . | . | . | . | . | .
Cc1ccc(S(=O)(=O)N2CCN(C(=O)c3cc(-c4cccs4)nn3-c3ccccc3)CC2)cc1 | . | . | . | . | . | .
CCOC1(c2ccccc2)OC(=O)c2ccccc21 (centres undefined) | . | . | . | . | . | .
COc1ccccc1C(CNC(=O)C(CCSC)NC(=O)c1ccccc1Cl)N1CCCC1 (centres undefined) | . | / | / | / | / | /
SMILES | KCNK3 block | KCNQ1 inh | KCNK9 inh | hERG protect | KCNQ1 pot | Kir21 block
CCOC(=O)c1c(-c2ccc(C)o2)csc1NC(=S)NC(=O)N(C)C | . | . | . | 14 | 39 | .
COc1cc(OC)cc(C(=O)Nc2cccc(C(C)=O)c2)c1 | . | . | . | . | . | .
OC(CNCc1ccc(F)cc1)(c1ccc(F)cc1)c1ccc(F)cc1 | . | . | -6.6 | . | . | .
O=[N+]([O-])c1ccc(/C=C/C2=NN(c3ccccc3)C(c3ccco3)C2)o1 (centres undefined) | -9.7 | . | . | . | . | .
O=C(NC(=S)Nc1nc(-c2ccc([N+](=O)[O-])cc2)cs1)c1ccco1 | . | . | . | 15 | 21 | .
C(=C\c1ccco1)/C1=NN(c2ccccc2)C(c2ccco2)C1 (centres undefined) | . | . | . | . | . | .
